The record followed here is paper PMC3170876 (Chemmedchem, 2011).

The target of one data set is human 11β-HSD1 (Homo sapiens, UniProt P28845). The data set is described as follows: 11β-HSD1 inhibition cellular assay. It is filed as cell-based. As to conditions: IC50, human 11β-HSD1, HEK293 cell line transfected with human HSD11B1 gene; mean of three measurements, variance less than 20 %.
Data set [1] addresses T1, human cytochrome P450 1A2 (Homo sapiens, UniProt P05177).
T1 sequence (P05177 1-516): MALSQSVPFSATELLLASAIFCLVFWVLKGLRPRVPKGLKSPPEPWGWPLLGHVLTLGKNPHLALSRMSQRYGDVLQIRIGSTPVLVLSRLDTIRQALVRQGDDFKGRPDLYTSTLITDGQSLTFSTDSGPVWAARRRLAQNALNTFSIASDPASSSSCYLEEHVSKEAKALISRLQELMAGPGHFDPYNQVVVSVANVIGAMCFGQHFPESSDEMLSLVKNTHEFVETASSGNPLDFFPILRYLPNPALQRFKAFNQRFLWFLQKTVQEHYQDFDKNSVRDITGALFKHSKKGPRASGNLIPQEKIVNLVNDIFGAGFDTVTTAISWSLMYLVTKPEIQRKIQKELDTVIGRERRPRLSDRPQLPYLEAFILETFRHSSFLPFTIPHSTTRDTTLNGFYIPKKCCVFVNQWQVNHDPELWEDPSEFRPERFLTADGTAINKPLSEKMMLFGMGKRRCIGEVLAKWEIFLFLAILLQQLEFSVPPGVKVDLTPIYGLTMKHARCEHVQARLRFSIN
Kind of data set: Inhibition of human cytochrome P450 1A2. The class given is in vitro ADME. In a few lines:
(§1)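 Human CYP450 isoform inhibition (1A2, 2C9, 2C19, 2D6, 3A4) measured as IC50 or as percent inhibition at 10 μm test compound. For 3A4, two probe substrates were used separately: 7-benzyloxy-trifluoromethylcoumarin (BFC) and […] (BQ). Each value is the mean of two measurements.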

The target of data set [2] is human cytochrome P450 2C19 (Homo sapiens, UniProt P33261). Kind of data set: Inhibition of human cytochrome P450 2C19. The class given is in vitro ADME. In a few lines:
as §1

The next data set has as its target mouse 11β-HSD1 (Mus musculus, UniProt P50172). The data set is described as follows: Inhibition of mouse 11β-HSD1. The class given is cell-based.
Data set [3] is described as follows: Membrane permeability in the Caco-2 cell model. It is filed as in vitro ADME. As to conditions: human. In a few lines:
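Caco-2 monolayer permeability. Test compound was applied at 20 μm, and the apparent permeability coefficient (Papp) was determined in the apical-to-basolateral direction.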
On the technique in general: Passage across Caco-2 layers is used to estimate intestinal permeability.

The target of data set [4] is human cytochrome P450 3A4 (Homo sapiens, UniProt P08684). Kind of data set: Inhibition of human cytochrome P450 3A4. The class given is in vitro ADME. As to conditions: IC50 CYP450 3A4-BQ, substrate BQ; mean of two measurements. The method, boiled down: as §1
A further data set concerns the target T2, human 11β-HSD2 (Homo sapiens, UniProt P80365).
T2 sequence (P80365 1-405): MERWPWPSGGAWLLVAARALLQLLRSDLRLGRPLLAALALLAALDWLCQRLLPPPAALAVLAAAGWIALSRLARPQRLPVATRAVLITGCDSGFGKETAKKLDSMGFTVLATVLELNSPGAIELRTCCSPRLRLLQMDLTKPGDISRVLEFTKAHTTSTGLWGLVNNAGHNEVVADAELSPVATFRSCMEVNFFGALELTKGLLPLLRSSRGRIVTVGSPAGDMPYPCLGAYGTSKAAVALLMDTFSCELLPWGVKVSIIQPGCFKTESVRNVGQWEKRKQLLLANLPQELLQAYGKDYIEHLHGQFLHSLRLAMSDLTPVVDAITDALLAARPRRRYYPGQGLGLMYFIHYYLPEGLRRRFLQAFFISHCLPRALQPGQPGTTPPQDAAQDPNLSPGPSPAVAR
Kind of data set: Selectivity: inhibition of human 11β-HSD2. The class given is cell-based. As to conditions: at a concentration of 10 μM (data not shown).

The next data set deals with T3, 17β-HSD1 (Homo sapiens, UniProt P14061).
T3 sequence (P14061 1-328): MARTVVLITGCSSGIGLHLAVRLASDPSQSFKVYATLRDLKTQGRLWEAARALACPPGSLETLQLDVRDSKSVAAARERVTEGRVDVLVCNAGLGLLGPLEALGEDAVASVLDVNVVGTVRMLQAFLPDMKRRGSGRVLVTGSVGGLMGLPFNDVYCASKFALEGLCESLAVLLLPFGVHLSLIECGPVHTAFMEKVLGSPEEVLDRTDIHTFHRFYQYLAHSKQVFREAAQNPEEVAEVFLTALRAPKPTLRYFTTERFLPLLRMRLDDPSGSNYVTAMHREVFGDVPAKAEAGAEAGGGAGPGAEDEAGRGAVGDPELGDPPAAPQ
The data set is described as follows: Selectivity: inhibition of 17β-HSD1. As to conditions: at a concentration of 10 μM (data not shown).

Data set [5] in a line: Metabolic stability in human liver microsomes. Conditions: 37 °C, NADPH, 40 min incubation, mean of two experiments. The class given is in vitro ADME. In a few lines:
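Parent compound was incubated with human liver microsomes plus NADPH cofactor at 37 °C for 40 min. Loss of parent was followed by HPLC, and half-life and intrinsic clearance were calculated from the depletion. Values are the mean of two experiments.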
For orientation: Liver microsomes are vesicles of endoplasmic reticulum, rich in cytochrome P450 enzymes.

Data set [6] addresses human cytochrome P450 2C9 (Homo sapiens, UniProt P11712). Kind of data set: Inhibition of human cytochrome P450 2C9. The class given is in vitro ADME. In a few lines:
as §1

The target of data set [7] is human cytochrome P450 2D6 (Homo sapiens, UniProt P10635). Kind of data set: Inhibition of human cytochrome P450 2D6. The class given is in vitro ADME. In a few lines: as §1
Sequence of human cytochrome P450 2D6 (P10635 whole entry): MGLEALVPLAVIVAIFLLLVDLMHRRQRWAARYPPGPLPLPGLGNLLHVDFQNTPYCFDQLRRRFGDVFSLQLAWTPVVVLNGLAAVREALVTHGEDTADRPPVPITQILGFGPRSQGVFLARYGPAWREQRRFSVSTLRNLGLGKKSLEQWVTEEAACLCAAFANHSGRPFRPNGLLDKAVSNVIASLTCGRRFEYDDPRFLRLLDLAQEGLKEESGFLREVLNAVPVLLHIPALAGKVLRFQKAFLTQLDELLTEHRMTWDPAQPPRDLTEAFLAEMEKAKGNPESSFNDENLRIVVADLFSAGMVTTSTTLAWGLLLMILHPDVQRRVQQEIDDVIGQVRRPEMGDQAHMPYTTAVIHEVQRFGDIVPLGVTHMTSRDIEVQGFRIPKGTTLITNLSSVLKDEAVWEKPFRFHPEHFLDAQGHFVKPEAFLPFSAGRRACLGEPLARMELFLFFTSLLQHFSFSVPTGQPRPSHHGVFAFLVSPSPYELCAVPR

Sequence of human cytochrome P450 2C19 (P33261 whole entry): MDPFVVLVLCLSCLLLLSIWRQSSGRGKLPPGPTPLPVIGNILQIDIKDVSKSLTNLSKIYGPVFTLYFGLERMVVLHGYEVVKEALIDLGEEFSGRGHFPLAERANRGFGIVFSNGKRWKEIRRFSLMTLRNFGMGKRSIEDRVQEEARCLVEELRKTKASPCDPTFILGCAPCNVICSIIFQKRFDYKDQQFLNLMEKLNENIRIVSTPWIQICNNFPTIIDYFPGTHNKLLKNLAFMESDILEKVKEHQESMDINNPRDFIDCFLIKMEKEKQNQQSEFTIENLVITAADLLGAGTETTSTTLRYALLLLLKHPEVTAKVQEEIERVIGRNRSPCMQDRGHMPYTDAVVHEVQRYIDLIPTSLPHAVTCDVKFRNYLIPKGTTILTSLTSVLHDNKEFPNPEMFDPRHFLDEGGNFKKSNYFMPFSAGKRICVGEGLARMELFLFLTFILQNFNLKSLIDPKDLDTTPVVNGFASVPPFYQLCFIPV
Sequence of human 11β-HSD1 (P28845 whole entry): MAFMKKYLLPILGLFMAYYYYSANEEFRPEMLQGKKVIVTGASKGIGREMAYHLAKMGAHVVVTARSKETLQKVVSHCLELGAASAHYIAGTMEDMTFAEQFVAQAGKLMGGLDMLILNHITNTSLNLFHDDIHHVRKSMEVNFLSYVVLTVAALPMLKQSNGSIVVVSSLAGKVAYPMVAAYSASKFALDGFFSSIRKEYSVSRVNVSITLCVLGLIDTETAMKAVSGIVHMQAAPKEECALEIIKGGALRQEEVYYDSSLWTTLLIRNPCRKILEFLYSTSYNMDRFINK
Sequence of human cytochrome P450 3A4 (P08684 whole entry): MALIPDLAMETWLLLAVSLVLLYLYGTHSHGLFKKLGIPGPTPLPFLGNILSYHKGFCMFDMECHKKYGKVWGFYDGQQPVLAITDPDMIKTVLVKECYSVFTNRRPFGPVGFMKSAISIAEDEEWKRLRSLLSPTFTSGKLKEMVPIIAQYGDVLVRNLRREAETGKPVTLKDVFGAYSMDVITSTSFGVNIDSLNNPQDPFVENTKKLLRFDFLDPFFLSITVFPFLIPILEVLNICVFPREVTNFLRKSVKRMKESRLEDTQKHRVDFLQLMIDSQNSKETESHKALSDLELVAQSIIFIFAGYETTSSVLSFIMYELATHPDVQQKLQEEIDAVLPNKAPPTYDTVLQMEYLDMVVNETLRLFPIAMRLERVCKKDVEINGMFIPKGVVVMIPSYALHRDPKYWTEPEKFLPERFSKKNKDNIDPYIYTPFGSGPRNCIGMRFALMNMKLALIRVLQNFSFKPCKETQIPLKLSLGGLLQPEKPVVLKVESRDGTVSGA
Sequence of mouse 11β-HSD1 (P50172 whole entry): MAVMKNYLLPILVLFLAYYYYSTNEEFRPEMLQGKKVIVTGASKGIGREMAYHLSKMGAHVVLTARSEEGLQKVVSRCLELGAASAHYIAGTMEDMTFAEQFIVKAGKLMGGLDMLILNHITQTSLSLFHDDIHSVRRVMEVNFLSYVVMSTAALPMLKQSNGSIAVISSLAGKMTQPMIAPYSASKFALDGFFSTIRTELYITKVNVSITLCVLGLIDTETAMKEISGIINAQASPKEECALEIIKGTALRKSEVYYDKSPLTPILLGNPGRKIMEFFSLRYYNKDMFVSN
Sequence of human cytochrome P450 2C9 (P11712 whole entry): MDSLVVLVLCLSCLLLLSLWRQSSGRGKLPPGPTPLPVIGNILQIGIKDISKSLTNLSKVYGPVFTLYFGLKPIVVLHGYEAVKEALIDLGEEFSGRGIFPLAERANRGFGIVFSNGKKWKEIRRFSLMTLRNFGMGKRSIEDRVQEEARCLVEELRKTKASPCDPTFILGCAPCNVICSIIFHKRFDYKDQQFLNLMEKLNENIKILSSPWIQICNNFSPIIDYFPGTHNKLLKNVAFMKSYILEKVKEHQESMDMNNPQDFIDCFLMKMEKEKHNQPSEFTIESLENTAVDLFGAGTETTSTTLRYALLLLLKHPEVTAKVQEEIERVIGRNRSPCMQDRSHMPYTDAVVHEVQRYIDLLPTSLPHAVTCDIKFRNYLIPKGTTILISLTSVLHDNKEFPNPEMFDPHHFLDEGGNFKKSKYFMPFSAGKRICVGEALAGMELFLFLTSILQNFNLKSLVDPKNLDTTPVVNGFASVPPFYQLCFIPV

As a reminder, the IC50 is the concentration that inhibits the measured activity by half. A higher IC50 goes with lower potency. As a reminder, the melting point is the temperature, or range, at which the solid turns liquid. In general, Papp A→B refers to the apparent permeability from the apical to the basolateral side of a cell layer. A higher Papp A→B goes with fast passage. With `O=C(C[S+]([O-])Cc1cccs1)C12CC3CC(CC(C3)C1)C2` (centres unmarked) [Compound 14, 1-(Adamantan-1-yl)-2-(thiophen-2-ylmethanesulfinyl)ethanone], the melting point was in the range of 95 to 98 °C. At human 11β-HSD1, the half-maximal inhibitory concentration (IC50) was less than 0.05 µM. This molecule had an IC50 in data set [1] of 33 µM. In data set [2], this molecule yielded an IC50 of 30 µM. This molecule yielded an IC50 at mouse 11β-HSD1 of 0.02 µM. The molecule also registered an apparent permeability from apical to basolateral (Papp A→B) at 20 μM in data set [3] of 22 ×10⁻⁶ cm/s. Besides, the IC50 in [4] is 12 µM.

Take `Cc1nnc(SCC(=O)C23CC4CC(CC(C4)C2)C3)n1C` [Compound 38, 1-(Adamantan-1-yl)-2-[(4,5-dimethyl-1,2,4-triazol-3-yl)sulfanyl]ethanone]: the IC50 came out at 0.036 µM against human 11β-HSD1 and 0.248 µM on mouse 11β-HSD1. On human 11β-HSD2, the “inhibition against human 11β-HSD2” value was “inactive”. Further, the “inhibition against 17β-HSD1” value at 17β-HSD1 is “inactive”.

In [5], `Cn1cnnc1SCC(=O)C12CC3CC(CC(C3)C1)C2` [Compound 28, 1-(Adamantan-1-yl)-2-(4-methyl-4H-[1,2,4]triazol-3-ylsulfanyl)-ethanone] yielded a CLint of 8.7 µL/min/mg. Moreover, the IC50 in data set [1] came out at 21 µM; in data set [2], 3.6 µM; in [4] it was 62 µM. The “inhibition against human 11β-HSD2” value at human 11β-HSD2 was “inactive”. For the same molecule, the “inhibition against 17β-HSD1” value against 17β-HSD1 is “inactive”.

As for `Cc1nnc(S(=O)(=O)CC(=O)C23CC4CC(CC(C4)C2)C3)s1` [Compound 37, 1-(Adamantan-1-yl)-2-(5-methyl-[1,3,4]thiadiazole-2-sulfonyl)ethanone], the melting point was 111 to 113 °C. For the same molecule, the IC50 in data set [1] was more than 100 µM. In data set [2], this molecule yielded an IC50 of 17 µM. This molecule also showed an IC50 in [6] of 11 µM. The IC50 in data set [7] is more than 100 µM. For the same molecule, in [4], half-maximal inhibition (IC50) was put at 30 µM.

Turning to `Cn1cnnc1[S+]([O-])CC(=O)C12CC3CC(CC(C3)C1)C2` (centres unmarked) [Compound 32, 1-(Adamantan-1-yl)-2-(4-methyl-4H-[1,2,4]triazole-3-sulfinyl)ethanone], the melting point lay in the range of 124.5 to 127 °C. The same molecule yielded a half-maximal inhibitory concentration (IC50) on human 11β-HSD1 of 0.027 µM. At mouse 11β-HSD1, this molecule came in with an IC50 of 3.08 µM.

Molecule `Cc1nnc([S+]([O-])CC(=O)C23CC4CC(CC(C4)C2)C3)s1` (centres unmarked) [Compound 33, 1-(Adamantan-1-yl)-2-(5-methyl-[1,3,4]thiadiazole-2-sulfinyl)ethanone] registered a melting point of 127 to 129 °C. This molecule showed an IC50 against human 11β-HSD1 of 0.026 µM. Further, the half-inhibitory concentration (IC50) at mouse 11β-HSD1 amounted to 0.044 µM.

The molecule `Cn1ccnc1[S+]([O-])CC(=O)C12CC3CC(CC(C3)C1)C2` (centres unmarked) [Compound 31, 1-(Adamantan-1-yl)-2-(1-methyl-1H-imidazole-2-sulfinyl)ethanone] came in with a melting point of 86 to 89 °C. Besides, on human 11β-HSD1, inhibition was half-maximal at 0.048 µM (IC50). The “inhibition against human 11β-HSD2” value on human 11β-HSD2 was “inactive”. This molecule had an IC50 on mouse 11β-HSD1 of 0.121 µM. Also, on 17β-HSD1, the “inhibition against 17β-HSD1” value is “inactive”. The Papp A→B at 20 μM in data set [3] stood at 44 ×10⁻⁶ cm/s.

`O=C(C[S+]([O-])Cc1ccco1)C12CC3CC(CC(C3)C1)C2` (centres unmarked) [Compound 15, 1-(Adamantan-1-yl)-2-(furan-2-ylmethanesulfinyl)ethanone] registered a melting point of 75 to 79 °C. At human 11β-HSD1, this molecule returned a half-maximal inhibitory concentration (IC50) of 0.041 µM. For the same molecule, half-maximal inhibition against mouse 11β-HSD1 (IC50) required 0.038 µM.
